Experimental data collected from several papers.
Lines come from different studies, so protocols differ.
UGT1A9: UDP-glucuronosyltransferase 1A9 (UGT1A9, Homo sapiens, UniProt O60656)

| SMILES | tested on | test | system | setting | endpoint | value |
| --- | --- | --- | --- | --- | --- | --- |
| CC(C)(O)c1cn(-c2ccc(-c3cc(F)c(CO)c(S(C)(=O)=O)c3)cc2)c(C(C)(C)c2cccc(F)c2Cl)n1 | – | – | male cynomolgus monkey, plasma | intravenous, 1 mg/kg, single dose | clearance | 9.4 mL/min/kg |
| N#CC(C(=O)Nc1cccc(C(F)(F)F)c1)=C1Sc2nc3ccc(S(=O)(=O)N4CCCC4)cc3nc2S1 | WI-38 | cell growth or viability, MTT | – | 3.125 µM, 24 h | viability | 100% |
| C[C@H](O)c1cc(C(=O)N[C@@H](C)Cn2ccc(-c3ccc(C#N)c(Cl)c3)n2)n[nH]1 | UGT1A9 | enzyme activity, inhibitor | human, liver microsomes | – | IC50 | > 100 µM |
| CON=C(N)c1ccc(-c2ccc(-c3ccc(C(N)=NOC)cc3)o2)cc1 | Cytochrome P450 1A1 (CYP1A1, Homo sapiens, UniProt P04798) | enzyme activity, substrate | – | – | Km | 500 nM |
| CC(=O)c1cc(C(=O)N[C@@H](C)Cn2ccc(-c3ccc(C#N)c(Cl)c3)n2)[nH]n1 | UGT1A9 | enzyme activity, inhibitor | human, liver microsomes | – | IC50 | > 50 µM |
| CC(C)(O)c1cn(-c2ccc(-c3ccc(CO)c(S(C)(=O)=O)c3)cc2)c(Cc2ccccc2Cl)n1 | – | – | cynomolgus monkey, plasma | intravenous, 0.25 mg/kg, single dose | clearance | 61 mL/min/kg |
| N#Cc1cc(NC(=O)[C@H]2c3ccccc3C(=O)N(CC(F)(F)F)[C@@H]2c2cccnc2)ccc1F | – | metabolic stability | dog, liver microsomes | – | half-life | > 240 min |
| CN(CCC(=O)O)C(=O)c1ccc2c(c1)CC[C@@H]1[C@@H]2CC[C@]2(C)C(c3cncc(F)c3)=CC[C@@H]12 | UGT1A9 | enzyme activity, inhibitor | – | – | IC50 | > 30 µM |
| O=C1CCCCC1=C1Sc2nc3ccc(S(=O)(=O)N4CCCC4)cc3nc2S1 | WI-38 | cell growth or viability, MTT | – | 25 µM, 24 h | viability | 70.8% |
